We go through one molecule from ChEMBL document CHEMBL5316310, “Discovery of MK-8189, a Highly Potent and Selective PDE10A Inhibitor for the Treatment of Schizophrenia” (J Med Chem, 2023).

Series [1] concerns Rattus norvegicus. In words: Anti-psychotic activity in rat assessed as inhibition of MK-801-induced hyperlocomotion administered orally 1 hr prior to MK-801 administration and measured for 90 mins. In kind it is functional, organism-based. Particulars: dose 0.25-0.75 mg/kg, route po, time 150.0 min. In outline: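 Rats given compound orally at 0.25–0.75 mg/kg 1 h before the NMDA antagonist MK-801. Total distance travelled was recorded over 90 min and compared with vehicle + MK-801 groups (p < 0.05). n = 8/group; mean ± SEM.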

A short description of series [2]: Plasma concentration in rat at 0.25 mg/kg, po measured after 1 hr. The format is ADME, organism-based. In outline:
(§1)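 Rat novel object recognition (episodic memory) study, orally dosed. Plasma drawn 1 h post dose at end of the experiment for compound level. n = 4/group, reported as mean (SEM).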

The nature of series [3]: Selectivity ratio of Ki for N-terminal GST-tagged human recombinant PDE4A1A (1 to 647 residues) expressed in baculovirus-infected Sf9 cells to Ki for human PDE10A2 transfected in human AD293 cells cytosolic fraction.
Series [4] concerns the target Sodium channel protein type 5 subunit alpha (Homo sapiens, UniProt Q14524). In words: Inhibition of Nav1.5 (unknown origin).
The target of series [5] is T1, Nuclear receptor subfamily 1 group I member 2 (Homo sapiens, UniProt O75469).
T1 sequence (O75469 whole entry): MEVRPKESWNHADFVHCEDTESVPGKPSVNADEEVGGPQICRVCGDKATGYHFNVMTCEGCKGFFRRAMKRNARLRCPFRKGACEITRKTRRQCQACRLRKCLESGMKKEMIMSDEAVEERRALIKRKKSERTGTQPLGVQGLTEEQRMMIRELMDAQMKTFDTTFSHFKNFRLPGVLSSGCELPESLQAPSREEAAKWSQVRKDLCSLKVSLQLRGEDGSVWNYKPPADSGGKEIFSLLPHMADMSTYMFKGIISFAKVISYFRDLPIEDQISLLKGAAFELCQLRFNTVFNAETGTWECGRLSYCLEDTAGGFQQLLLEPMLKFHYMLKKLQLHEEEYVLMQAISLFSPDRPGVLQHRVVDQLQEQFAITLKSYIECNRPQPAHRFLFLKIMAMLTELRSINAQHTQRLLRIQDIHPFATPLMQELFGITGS
Description: Activation of PXR (unknown origin) assessed as CYP3A4 induction. The format is ADME.

Series [6] can be described thus: Protein binding in human plasma. In kind it is ADME, cell-free.
Series [7] is described as follows: In vivo receptor occupancy at PDE10A receptor in MK-801-induced psychosis rat model striatum at 0.75 mg/kg, po administered 1 hr prior to MK-801 administration and measured after 90 mins. In kind it is functional. Conditions: time 2.5 hrs. Put shortly: (§2)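 Rats in the MK-801 locomotor study were dosed orally at 0.25, 0.50 or 0.75 mg/kg. Plasma was taken 2.5 h post dose and drug levels measured. Striatal PDE10A occupancy was derived from plasma concentration using the [3H]MK-8193 ex vivo occupancy relation. n = 8/group; mean (SEM).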

A short description of series [8]: In vivo receptor occupancy at PDE10A receptor in rat striatum at 0.16 mg/kg, po measured after 1 hr. The format is functional. In outline:
(§3)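 Striatal PDE10A occupancy in rats given the compound orally during the novel object recognition test. Occupancy was not measured directly but derived from plasma concentration taken 1 h post dose. n = 4/group, reported as mean (SEM).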

The nature of series [9]: Selectivity ratio of Ki for N-terminal GST-tagged human recombinant PDE11A4 (1 to 943 residues) expressed in baculovirus-infected Sf9 cells to Ki for human PDE10A2 transfected in human AD293 cells cytosolic fraction.
A short description of series [10]: Selectivity ratio of Ki for N-terminal GST-tagged full length human recombinant PDE8A1 expressed in baculovirus-infected Sf9 cells to Ki for human PDE10A2 transfected in human AD293 cells cytosolic fraction.
The nature of series [11]: Selectivity ratio of Ki for N-terminal GST-tagged and C-terminal His-tagged human recombinant PDE7A (122 to 456 residues) expressed in baculovirus-infected Sf9 cells to Ki for human PDE10A2 transfected in human AD293 cells cytosolic fraction.
A short description of series [12]: Selectivity ratio of Ki for N-terminal GST-tagged human recombinant PDE1A expressed in baculovirus-infected Sf9 cells to Ki for human PDE10A2 transfected in human AD293 cells cytosolic fraction.
The nature of series [13]: Plasma clearance in Wistar-Hannover rat at 2 mg/kg, iv by LC-MS/MS analysis. The format is ADME, organism-based. In outline:
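IV bolus in DMSO/PEG400 (1:1). Male Wistar–Hannover rats (n = 3, ~300 g): 2 mg/kg via jugular cannula, sampled 0.03–24 h. Male rhesus (n = 3): 0.5 mg/kg into saphenous or cephalic vein, sampled to 24 h. Plasma (EDTA) analysed by LC-MS/MS after acetonitrile precipitation. Non-compartmental analysis; CL = dose/AUC0-inf; t1/2 from log-linear regression of the terminal phase. Values are means.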

Series [14] is described as follows: Plasma concentration in rat at 0.16 mg/kg, po measured after 1 hr. In kind it is ADME, organism-based. Put shortly: as §1
Series [15] has as its target P-gp (ABCB1) (Rattus norvegicus, UniProt P43245). In words: Substrate activity at rat P-gp assessed as efflux ratio. The format is ADME.
A short description of series [16]: In vivo receptor occupancy at PDE10A receptor in rat striatum at 0.08 mg/kg, po measured after 1 hr. In kind it is functional. Put shortly:
as §3

Series [17] in a line: Plasma concentration in MK-801-induced psychosis rat model at 0.5 mg/kg, po administered 1 hr prior to MK-801 administration and measured after 90 mins. The format is ADME, organism-based. Particulars: time 150 min. Put shortly: (§4)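 Rats dosed orally, then MK-801 1 h later; locomotor activity recorded over 90 min. Plasma drawn 2.5 h post dose at end of the study and assayed for compound. n = 8/group, reported as mean (SEM).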

Series [18] can be described thus: Protein binding in human plasma assessed as unbound fraction. In kind it is ADME, cell-free.
A short description of series [19]: In vivo receptor occupancy at PDE10A receptor in MK-801-induced psychosis rat model striatum at 0.25 mg/kg, po administered 1 hr prior to MK-801 administration and measured after 90 mins. Conditions: time 2.5 hrs. In kind it is functional. In outline: as §2
A short description of series [20]: Solubility of compound in acidic simulated gastric fluid. Particulars: simulated gi fluid. The format is physicochemical.
Series [21] in a line: Plasma concentration in MK-801-induced psychosis rat model at 0.25 mg/kg, po administered 1 hr prior to MK-801 administration and measured after 90 mins. The format is ADME, organism-based. Particulars: time 150 min. Put shortly:
as §4

A short description of series [22]: Substrate activity at monkey P-gp assessed as efflux ratio. The format is ADME, Macaca mulatta. Conditions: rhesus monkey.
A short description of series [23]: Volume of distribution at steady state in Wistar-Hannover rat at 2 mg/kg, iv by LC-MS/MS analysis. In kind it is ADME, organism-based. Particulars: in vivo, read-out: Vdss. In outline:
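Male Wistar–Hannover rats (~300 g, n = 3) received a 2 mg/kg IV bolus through a jugular vein cannula, dosed from a 5 mg/mL solution in DMSO/PEG400 (1:1). EDTA blood was sampled from pre-dose to 24 h. Plasma was protein-precipitated with acetonitrile and analysed by positive-ion APCI LC-MS/MS. Vdss was calculated non-compartmentally as plasma clearance × mean residence time and reported as the mean.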

Series [24] concerns the target Voltage-dependent L-type calcium channel subunit alpha-1C (Homo sapiens, UniProt Q13936). In words: Inhibition of Cav1.2 (unknown origin).

The structures appear in SMILES notation. ≈ marks a conversion by molar mass, not a printed value.

Chain of Sodium channel protein type 5 subunit alpha (Q14524 whole entry): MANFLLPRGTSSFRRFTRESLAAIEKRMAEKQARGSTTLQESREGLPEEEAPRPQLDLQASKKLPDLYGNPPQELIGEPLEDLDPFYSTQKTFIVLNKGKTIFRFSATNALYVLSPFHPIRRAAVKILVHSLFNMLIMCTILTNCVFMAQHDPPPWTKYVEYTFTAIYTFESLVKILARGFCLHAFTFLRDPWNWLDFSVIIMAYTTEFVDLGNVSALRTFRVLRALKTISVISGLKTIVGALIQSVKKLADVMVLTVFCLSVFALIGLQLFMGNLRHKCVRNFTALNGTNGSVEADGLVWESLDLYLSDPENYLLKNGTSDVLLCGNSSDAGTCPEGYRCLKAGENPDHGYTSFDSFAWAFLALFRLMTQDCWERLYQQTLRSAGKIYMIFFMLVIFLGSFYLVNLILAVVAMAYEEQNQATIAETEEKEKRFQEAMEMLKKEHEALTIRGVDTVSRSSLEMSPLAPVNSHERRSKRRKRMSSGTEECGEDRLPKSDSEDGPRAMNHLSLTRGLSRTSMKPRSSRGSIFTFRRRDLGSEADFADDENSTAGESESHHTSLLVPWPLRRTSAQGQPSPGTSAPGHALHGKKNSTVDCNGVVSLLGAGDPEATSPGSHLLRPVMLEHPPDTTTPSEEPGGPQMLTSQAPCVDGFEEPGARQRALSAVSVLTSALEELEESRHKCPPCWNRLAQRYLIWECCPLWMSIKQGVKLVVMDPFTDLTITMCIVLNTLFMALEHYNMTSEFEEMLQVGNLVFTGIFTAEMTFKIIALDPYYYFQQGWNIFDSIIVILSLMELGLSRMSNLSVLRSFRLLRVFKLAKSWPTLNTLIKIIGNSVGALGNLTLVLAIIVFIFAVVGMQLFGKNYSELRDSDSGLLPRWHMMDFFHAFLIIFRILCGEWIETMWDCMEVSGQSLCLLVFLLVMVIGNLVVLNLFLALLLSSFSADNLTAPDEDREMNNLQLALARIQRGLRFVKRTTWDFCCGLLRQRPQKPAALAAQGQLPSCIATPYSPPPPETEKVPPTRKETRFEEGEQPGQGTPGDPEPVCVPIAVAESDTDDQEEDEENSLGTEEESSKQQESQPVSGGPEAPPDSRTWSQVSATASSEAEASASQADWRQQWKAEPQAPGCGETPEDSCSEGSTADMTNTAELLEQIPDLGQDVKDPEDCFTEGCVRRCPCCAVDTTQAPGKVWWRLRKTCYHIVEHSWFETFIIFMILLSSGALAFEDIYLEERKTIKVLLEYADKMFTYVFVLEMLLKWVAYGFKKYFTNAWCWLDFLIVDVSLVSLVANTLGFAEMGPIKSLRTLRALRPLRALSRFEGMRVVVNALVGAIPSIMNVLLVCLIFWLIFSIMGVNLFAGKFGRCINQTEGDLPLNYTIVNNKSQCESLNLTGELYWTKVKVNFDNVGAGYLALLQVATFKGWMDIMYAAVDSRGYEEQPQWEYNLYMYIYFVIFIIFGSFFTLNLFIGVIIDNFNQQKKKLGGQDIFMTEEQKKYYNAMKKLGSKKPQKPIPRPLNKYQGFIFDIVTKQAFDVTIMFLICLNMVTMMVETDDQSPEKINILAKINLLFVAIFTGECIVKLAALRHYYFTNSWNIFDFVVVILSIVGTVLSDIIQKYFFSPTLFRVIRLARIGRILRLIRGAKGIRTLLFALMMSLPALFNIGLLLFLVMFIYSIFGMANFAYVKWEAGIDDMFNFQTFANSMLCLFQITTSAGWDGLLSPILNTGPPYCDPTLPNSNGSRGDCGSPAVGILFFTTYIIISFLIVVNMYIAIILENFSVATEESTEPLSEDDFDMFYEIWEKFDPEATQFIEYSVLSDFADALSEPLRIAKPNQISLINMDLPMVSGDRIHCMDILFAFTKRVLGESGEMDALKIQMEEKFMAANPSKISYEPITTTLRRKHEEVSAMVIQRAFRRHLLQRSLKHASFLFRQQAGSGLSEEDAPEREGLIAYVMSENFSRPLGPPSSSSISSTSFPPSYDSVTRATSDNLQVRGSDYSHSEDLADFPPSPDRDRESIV
Chain of P-gp (ABCB1) (P43245 whole entry): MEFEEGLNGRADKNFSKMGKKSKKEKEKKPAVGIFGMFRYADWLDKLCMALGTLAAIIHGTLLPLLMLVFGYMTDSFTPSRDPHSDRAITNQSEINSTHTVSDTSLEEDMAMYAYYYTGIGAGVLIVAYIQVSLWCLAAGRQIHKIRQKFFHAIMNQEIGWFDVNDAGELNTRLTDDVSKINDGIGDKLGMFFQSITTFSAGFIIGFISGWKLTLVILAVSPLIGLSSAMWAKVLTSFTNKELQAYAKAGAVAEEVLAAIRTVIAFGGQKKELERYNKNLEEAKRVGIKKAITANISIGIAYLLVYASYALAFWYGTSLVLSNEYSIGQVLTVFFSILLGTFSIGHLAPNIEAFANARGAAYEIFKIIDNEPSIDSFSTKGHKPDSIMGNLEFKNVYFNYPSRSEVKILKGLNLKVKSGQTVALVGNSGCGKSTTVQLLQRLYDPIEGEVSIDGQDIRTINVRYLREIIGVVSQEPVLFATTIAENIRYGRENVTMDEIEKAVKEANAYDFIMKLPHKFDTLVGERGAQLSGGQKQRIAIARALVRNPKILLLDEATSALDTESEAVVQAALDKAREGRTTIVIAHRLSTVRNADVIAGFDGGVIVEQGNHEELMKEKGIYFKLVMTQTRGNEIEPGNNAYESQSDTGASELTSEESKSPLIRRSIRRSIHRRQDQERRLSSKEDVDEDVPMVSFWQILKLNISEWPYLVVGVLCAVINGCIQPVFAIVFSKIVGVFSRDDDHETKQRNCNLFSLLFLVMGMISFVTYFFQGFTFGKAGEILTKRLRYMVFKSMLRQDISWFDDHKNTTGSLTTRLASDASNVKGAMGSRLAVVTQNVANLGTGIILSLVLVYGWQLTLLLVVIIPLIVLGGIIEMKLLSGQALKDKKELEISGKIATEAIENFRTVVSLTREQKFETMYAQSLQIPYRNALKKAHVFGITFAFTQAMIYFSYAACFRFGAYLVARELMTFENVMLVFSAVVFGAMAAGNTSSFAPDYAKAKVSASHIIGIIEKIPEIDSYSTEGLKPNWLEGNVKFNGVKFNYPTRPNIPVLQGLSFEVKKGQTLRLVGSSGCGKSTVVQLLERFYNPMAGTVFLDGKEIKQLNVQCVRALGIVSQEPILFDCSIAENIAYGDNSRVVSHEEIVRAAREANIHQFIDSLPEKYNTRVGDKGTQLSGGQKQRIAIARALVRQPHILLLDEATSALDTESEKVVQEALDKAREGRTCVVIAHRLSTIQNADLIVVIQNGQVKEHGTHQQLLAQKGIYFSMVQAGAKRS

Consider `Cc1ccc([C@H]2C[C@@H]2COc2cc(NCc3nnc(C)s3)nc(C)n2)nc1` [MK-8189], for which, in series [1], the Activity entry was “Dose-Dependent Effect”. Besides, the values for the concentration at 1 h in [2] and in [14] were 29 nM and 18 nM, respectively. In addition, the Ratio Ki in series [3], in series [9], in series [10], in series [11] and in series [12] was above 500000 each time. Moreover, the IC50 in series [4] and in series [24] was above 30 µM throughout. Moreover, the EC50 in series [5] is above 30 µM. The molecule further returned a PPB in series [6] of 96%. For the same molecule, the Occ in [7] came out at 50%; in series [8] it was 29%; in series [16] it was 24%; in series [19], 25%. The molecule also registered a clearance in series [13] of 21.3 mL/min/kg. Moreover, in series [15], the efflux ratio stood at 2.6. The concentration at 2.5 h in series [17] was 36 nM; in series [21], 17 nM. Besides, the Fu in series [18] was found to be 4%. Further, in series [20], the solubility was 5 mg/mL (≈ 13.1 mM). In addition, in [22], the Ratio is recorded as below 2. The Vd in series [23] was 0.93 L/kg.
